Measured values: PMC11847724 (Neoplasia (New York, N.Y.), 2025)
Where two headings read alike, the source gives them in different places.

Columns and labels:
FAK = conditions: preclinical studies ref 9, 10; cited from earlier work
ALK = conditions: preclinical studies ref 9, 10; cited from earlier work
[1] = test system: participants with advanced or metastatic solid tumors; format: in vivo, human
Summary of the method: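 Open-label, first-in-human 3 + 3 escalation in adults with recurrent, locally advanced or metastatic solid tumors lacking standard therapy. Test compound was given orally once daily from 25 up to 700 mg/day (modified Fibonacci steps) in 28-day cycles for 6 to 8 cycles, with no intrapatient escalation. The safety population was everyone dosed at least once. AEs were coded by MedDRA and graded by NCI CTCAE v4.03. DLT was assessed in cycle 1, and MTD was the highest dose with DLT in under one-third of a cohort.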

## CNC(=O)c1ccccc1Nc1nc(Nc2ccc3c(c2OC)CCC[C@H](N2CCN(CCO)CC2)C3)ncc1Cl [ESK-440]
FAK
  potency: low nanomolar
ALK
  potency: low nanomolar
[1]; 25 mg/day (n = 3)
  AE: Cough: 1 (33) Number (%) of participants
  AE: Decreased appetite: 0 Number (%) of participants
  AE: Diarrhea: 1 (33) Number (%) of participants
  AE: Edema peripheral: 0 Number (%) of participants
  AE: Fatigue: 0 Number (%) of participants
  AE: Nausea: 1 (33) Number (%) of participants
  AE: Pyrexia: 0 Number (%) of participants
  AE: Vomiting: 0 Number (%) of participants
  Any AE: 3 (100) Number (%) of participants
  Deaths: 1 (33) Number (%) of participants
  Grade 3-5 AE: 3 (100) Number (%) of participants
  Other serious AEs: 2 (67) Number (%) of participants
  Treatment-related AE: 1 (33) Number (%) of participants
  Withdrawn from treatment due to AE: 1 (33) Number (%) of participants
[1]; 50 mg/day (n = 3)
  AE: Cough: 0 Number (%) of participants
  AE: Decreased appetite: 0 Number (%) of participants
  AE: Diarrhea: 0 Number (%) of participants
  AE: Edema peripheral: 0 Number (%) of participants
  AE: Fatigue: 1 (33) Number (%) of participants
  AE: Nausea: 1 (33) Number (%) of participants
  AE: Pyrexia: 1 (33) Number (%) of participants
  AE: Vomiting: 0 Number (%) of participants
  Any AE: 2 (67) Number (%) of participants
  Deaths: 0 Number (%) of participants
  Grade 3-5 AE: 1 (33) Number (%) of participants
  Other serious AEs: 1 (33) Number (%) of participants
  Treatment-related AE: 1 (33) Number (%) of participants
  Withdrawn from treatment due to AE: 0 Number (%) of participants
[1]; 100 mg/day (n = 4)
  AE: Cough: 0 Number (%) of participants
  AE: Decreased appetite: 0 Number (%) of participants
  AE: Diarrhea: 0 Number (%) of participants
  AE: Edema peripheral: 1 (25) Number (%) of participants
  AE: Fatigue: 3 (75) Number (%) of participants
  AE: Nausea: 0 Number (%) of participants
  AE: Pyrexia: 1 (25) Number (%) of participants
  AE: Vomiting: 0 Number (%) of participants
  Any AE: 4 (100) Number (%) of participants
  Deaths: 1 (25) Number (%) of participants
  Grade 3-5 AE: 2 (50) Number (%) of participants
  Other serious AEs: 2 (50) Number (%) of participants
  Treatment-related AE: 2 (50) Number (%) of participants
  Withdrawn from treatment due to AE: 1 (25) Number (%) of participants
[1]; 150 mg/day (n = 3)
  AE: Cough: 1 (33) Number (%) of participants
  AE: Decreased appetite: 1 (33) Number (%) of participants
  AE: Diarrhea: 1 (33) Number (%) of participants
  AE: Edema peripheral: 1 (33) Number (%) of participants
  AE: Fatigue: 2 (67) Number (%) of participants
  AE: Nausea: 0 Number (%) of participants
  AE: Pyrexia: 1 (33) Number (%) of participants
  AE: Vomiting: 0 Number (%) of participants
  Any AE: 3 (100) Number (%) of participants
  Deaths: 0 Number (%) of participants
  Grade 3-5 AE: 1 (33) Number (%) of participants
  Other serious AEs: 1 (33) Number (%) of participants
  Treatment-related AE: 3 (100) Number (%) of participants
  Withdrawn from treatment due to AE: 0 Number (%) of participants
[1]; 250 mg/day (n = 4)
  AE: Cough: 1 (25) Number (%) of participants
  AE: Decreased appetite: 2 (50) Number (%) of participants
  AE: Diarrhea: 2 (50) Number (%) of participants
  AE: Edema peripheral: 2 (50) Number (%) of participants
  AE: Fatigue: 3 (75) Number (%) of participants
  AE: Nausea: 3 (75) Number (%) of participants
  AE: Pyrexia: 0 Number (%) of participants
  AE: Vomiting: 3 (75) Number (%) of participants
  Any AE: 4 (100) Number (%) of participants
  Deaths: 1 (25) Number (%) of participants
  Grade 3-5 AE: 1 (25) Number (%) of participants
  Other serious AEs: 1 (25) Number (%) of participants
  Treatment-related AE: 4 (100) Number (%) of participants
  Withdrawn from treatment due to AE: 0 Number (%) of participants
[1]; 350 mg/day (n = 4)
  AE: Cough: 1 (25) Number (%) of participants
  AE: Decreased appetite: 2 (50) Number (%) of participants
  AE: Diarrhea: 1 (25) Number (%) of participants
  AE: Edema peripheral: 0 Number (%) of participants
